Calls of active or inactive are those of the source. The calls are words filed in the database; no cut-off is given here.
Columns and labels:
Acetylcholinesterase [1] = molecular target: T1, Acetylcholinesterase (Homo sapiens, UniProt P22303); experiment: Inhibition of AChE (unknown origin) at 50 uM by Ellman's method relative to control
Cholinesterase [2] = molecular target: T2, Cholinesterase (Homo sapiens, UniProt P06276); experiment: Inhibition of BuChE (unknown origin) at 50 uM by Ellman's method relative to control
T2 sequence (P06276 whole entry): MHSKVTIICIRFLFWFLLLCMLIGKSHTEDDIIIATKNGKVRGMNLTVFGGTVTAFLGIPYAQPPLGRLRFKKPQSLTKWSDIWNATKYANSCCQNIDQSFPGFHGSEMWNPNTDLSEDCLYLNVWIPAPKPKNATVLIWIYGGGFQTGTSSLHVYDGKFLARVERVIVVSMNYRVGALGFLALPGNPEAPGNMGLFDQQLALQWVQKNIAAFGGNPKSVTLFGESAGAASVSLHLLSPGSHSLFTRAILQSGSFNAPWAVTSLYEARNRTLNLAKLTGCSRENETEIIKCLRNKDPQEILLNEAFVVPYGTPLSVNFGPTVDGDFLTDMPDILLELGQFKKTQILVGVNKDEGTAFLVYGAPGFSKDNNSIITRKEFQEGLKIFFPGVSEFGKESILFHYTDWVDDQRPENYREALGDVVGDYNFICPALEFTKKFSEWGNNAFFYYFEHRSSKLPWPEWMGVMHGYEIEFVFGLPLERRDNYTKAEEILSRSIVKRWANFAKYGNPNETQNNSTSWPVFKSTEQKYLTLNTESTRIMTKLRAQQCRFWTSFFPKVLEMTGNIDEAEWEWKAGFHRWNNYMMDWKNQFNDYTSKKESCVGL

Acetylcholinesterase [3] = molecular target: T1, Acetylcholinesterase; experiment: Inhibition of AChE (unknown origin) by Ellman's method
Acetylcholinesterase [4] = molecular target: T1, Acetylcholinesterase; experiment: Inhibition of AChE (unknown origin) using acetylthiocholine as substrate incubated for 15 mins by DTNB reagent based Ellman's method
Cholinesterase [5] = molecular target: T2, Cholinesterase; experiment: Inhibition of BuChE (unknown origin) incubated for 15 mins by DTNB reagent based Ellman's method
Cholinesterase [6] = molecular target: T2, Cholinesterase; experiment: Inhibition of BuChE (unknown origin) by Ellman's method
Acetylcholinesterase [7] = molecular target: T1, Acetylcholinesterase; experiment: Inhibition of AChE (unknown origin)
Acetylcholinesterase [8] = molecular target: T1, Acetylcholinesterase; experiment: Inhibition of AChE (unknown origin) assessed as inhibition constant
Method in brief: (§1)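 AChE kinetics run with acetylthiocholine substrate at 0.1–1 mM, with no inhibitor and with several inhibitor concentrations. Lineweaver–Burk double-reciprocal plots (1/V vs 1/[S]) across the inhibitor concentrations assigned the inhibition type and gave Km. Ki was estimated from a secondary plot of the slopes against inhibitor concentration.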

Cholinesterase [9] = molecular target: T2, Cholinesterase; experiment: Inhibition of BuChE (unknown origin)
[10] = Cytotoxicity against human MC65 cells assessed as reduction in cell viability; assay type: functional
[11] = Selectivity index, ratio of Ki for inhibition of AChE (unknown origin) to Ki for inhibition of BuChE (unknown origin)
Acetylcholinesterase [12] = molecular target: T1, Acetylcholinesterase; experiment: Mixed type inhibition of AChE (unknown origin) assessed as increase in Km at 2 to 12 uM by Lineweaver-burk plot analysis; settings: dose 2-12 µM; method in brief: as §1
Acetylcholinesterase [13] = molecular target: T1, Acetylcholinesterase; experiment: Mixed type inhibition of AChE (unknown origin) assessed as change in Vmax by Lineweaver-burk plot analysis; settings: dose 2-12 µM; method in brief: as §1
Acetylcholinesterase [14] = molecular target: T1, Acetylcholinesterase; experiment: Mixed type inhibition of AChE (unknown origin) assessed as inhibition constant by Lineweaver-burk plot analysis; method in brief: as §1
SH-SY5Y [15] = experiment: Cytotoxicity against human SH-SY5Y cells assessed as reduction in cell viability at 50 uM by MTT assay; assay type: functional
Method in brief: (§2)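 SH-SY5Y cells were grown in DMEM/F12 with 15% FBS, penicillin (100 units per ml) and streptomycin (100 μg ml−1) at 37 °C in humidified 5% CO2/95% air. After treatment, MTT was added at 0.5 mg ml−1 final for a further 2 h. Formazan was dissolved in DMSO and read at 540 nm. Untreated control cells were set as 100% viability.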

SH-SY5Y [16] = experiment: Cytotoxicity against human SH-SY5Y cells assessed as reduction in cell viability at 5 uM by MTT assay; assay type: functional, cell-based; method in brief: as §2

T1 sequence (P22303 whole entry): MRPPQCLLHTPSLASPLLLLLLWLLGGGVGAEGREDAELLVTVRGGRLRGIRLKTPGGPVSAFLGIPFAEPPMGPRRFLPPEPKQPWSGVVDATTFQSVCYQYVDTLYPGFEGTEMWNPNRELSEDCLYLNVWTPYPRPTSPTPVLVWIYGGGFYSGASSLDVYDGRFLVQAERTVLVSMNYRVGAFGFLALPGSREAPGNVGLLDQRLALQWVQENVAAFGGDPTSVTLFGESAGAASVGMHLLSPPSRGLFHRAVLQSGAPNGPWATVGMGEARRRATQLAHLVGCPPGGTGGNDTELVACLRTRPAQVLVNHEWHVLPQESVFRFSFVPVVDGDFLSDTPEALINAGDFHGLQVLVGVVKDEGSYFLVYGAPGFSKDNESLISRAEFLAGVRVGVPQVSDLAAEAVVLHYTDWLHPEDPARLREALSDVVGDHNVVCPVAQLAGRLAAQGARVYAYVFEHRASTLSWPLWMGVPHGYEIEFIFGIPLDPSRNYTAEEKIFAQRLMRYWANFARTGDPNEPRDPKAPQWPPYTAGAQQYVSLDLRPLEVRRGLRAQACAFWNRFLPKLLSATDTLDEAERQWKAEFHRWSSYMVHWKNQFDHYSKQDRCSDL

Cc1ccc(NC2=C([N+](=O)[O-])C3(NN2)C(=O)Nc2ccccc23)cc1C (centres undefined)
inhibition (Acetylcholinesterase [1]): 29.4% | inhibition (Cholinesterase [2]): 31.1%

Cc1ccccc1NC1=C([N+](=O)[O-])C2(NN1)C(=O)Nc1c(C(F)(F)F)cccc12 (centres undefined)
inhibition (Acetylcholinesterase [1]): 63.1% | IC50 (Acetylcholinesterase [3]): 17 µM | inhibition (Cholinesterase [2]): 37.5%

COc1ccc(NC2=C([N+](=O)[O-])C3(NN2)C(=O)Nc2ccc(OC)cc23)cc1 (centres undefined)
inhibition (Acetylcholinesterase [1]): 29.7% | inhibition (Cholinesterase [2]): inactive

O=C1Nc2ccccc2C12NNC(Nc1ccc(O)cc1)=C2[N+](=O)[O-] (centres undefined)
inhibition (Acetylcholinesterase [1]): 41% | inhibition (Cholinesterase [2]): 12.9%

COc1ccc(OC)c(NC2=C([N+](=O)[O-])C3(NN2)C(=O)Nc2ccc([N+](=O)[O-])cc23)c1 (centres undefined)
inhibition (Acetylcholinesterase [1]): 55.1% | IC50 (Acetylcholinesterase [3]): 42.6 µM | inhibition (Cholinesterase [2]): 25.1%

CCOP(=O)(OCC)C(NCc1cccs1)c1cn(-c2ccccc2)nc1-c1ccc(Cl)cc1 (centres undefined)
IC50 (Acetylcholinesterase [4]): 0.017 µM | IC50 (Cholinesterase [5]): 6.33 µM

COc1ccc2c(c1)C1(NNC(Nc3ccc(C)c(C)c3)=C1[N+](=O)[O-])C(=O)N2 (centres undefined)
inhibition (Acetylcholinesterase [1]): inactive | inhibition (Cholinesterase [2]): 52.3% | IC50 (Cholinesterase [6]): 47.3 µM

Cc1cc(-c2cc3cc([N+](=O)[O-])ccc3oc2=O)n[nH]1
IC50 (Acetylcholinesterase [7]): 16.3 µM

Cc1ccccc1NC1=C([N+](=O)[O-])C2(NN1)C(=O)Nc1ccccc12 (centres undefined)
inhibition (Acetylcholinesterase [1]): 35.4% | inhibition (Cholinesterase [2]): 60.1% | IC50 (Cholinesterase [6]): 20 µM

NS(=O)(=O)c1cccc(NC(=S)N/N=C2\C(=O)N(Cc3ccccc3)c3ccc([N+](=O)[O-])cc32)c1
Ki (Acetylcholinesterase [8]): 0.22 µM

Cc1ccccc1NC1=C([N+](=O)[O-])C2(NN1)C(=O)Nc1ccc([N+](=O)[O-])cc12 (centres undefined)
inhibition (Acetylcholinesterase [1]): 71.6% | IC50 (Acetylcholinesterase [3]): 15.5 µM | inhibition (Cholinesterase [2]): 38.9%

COc1ccc(NC2=C([N+](=O)[O-])C3(NN2)C(=O)Nc2ccccc23)cc1 (centres undefined)
inhibition (Acetylcholinesterase [1]): 47.8% | inhibition (Cholinesterase [2]): 53.4% | IC50 (Cholinesterase [6]): 34.7 µM

Cc1ccccc1NC1=C([N+](=O)[O-])C2(NN1)C(=O)Nc1ccc(Cl)cc12 (centres undefined)
inhibition (Acetylcholinesterase [1]): 21.9% | inhibition (Cholinesterase [2]): 73.8% | IC50 (Cholinesterase [6]): 9.13 µM

O=C(Nc1cccc(-c2cc(-c3ccc(Cl)cc3)n[nH]2)c1)c1ccccc1
IC50 (Acetylcholinesterase [7]): 1.94 µM | IC50 (Cholinesterase [9]): 1.17 µM | Activity [10]: 90%

O=C1Nc2c(C(F)(F)F)cccc2C12NNC(Nc1cccc3ccccc13)=C2[N+](=O)[O-] (centres undefined)
inhibition (Acetylcholinesterase [1]): 39.1% | inhibition (Cholinesterase [2]): inactive

Cc1cc(Cl)cc2c1N(C)C(=O)/C2=N\NC(=S)Nc1cccc(S(N)(=O)=O)c1
Ki (Acetylcholinesterase [8]): 0.52 µM | Ratio Ki [11]: 37.7

Cc1ccccc1NC1=C([N+](=O)[O-])C2(NN1)C(=O)Nc1ccc(Br)cc12 (centres undefined)
inhibition (Acetylcholinesterase [1]): 51.8% | IC50 (Acetylcholinesterase [3]): 41.7 µM | inhibition (Cholinesterase [2]): 34%

Cc1ccc(NC2=C([N+](=O)[O-])C3(NN2)C(=O)Nc2ccccc23)cc1 (centres undefined)
inhibition (Acetylcholinesterase [1]): 30.5% | inhibition (Cholinesterase [2]): 56.5% | IC50 (Cholinesterase [6]): 25.1 µM

O=C1Nc2ccc([N+](=O)[O-])cc2C12NNC(Nc1ccc(Cl)cc1)=C2[N+](=O)[O-] (centres undefined)
inhibition (Acetylcholinesterase [1]): 65.9% | IC50 (Acetylcholinesterase [3]): 37.1 µM | inhibition (Cholinesterase [2]): 21.8%

O=C1Nc2ccccc2C12NNC(Nc1cccc(Cl)c1)=C2[N+](=O)[O-] (centres undefined)
inhibition (Acetylcholinesterase [1]): 75.5% | IC50 (Acetylcholinesterase [3]): 6.02 µM | inhibition (Cholinesterase [2]): 13.9% | inhibition (Acetylcholinesterase [12]): Active | inhibition (Acetylcholinesterase [13]): Dose-Dependent Effect | Ki (Acetylcholinesterase [14]): 5.59 µM | Activity (SH-SY5Y [15]): 64.81% | Activity (SH-SY5Y [16]): inactive

O=C1Nc2ccccc2C12NNC(Nc1ccc(Cl)cc1)=C2[N+](=O)[O-] (centres undefined)
inhibition (Acetylcholinesterase [1]): 13.9% | inhibition (Cholinesterase [2]): 14.9%

O=C1Nc2c(C(F)(F)F)cccc2C12NNC(Nc1cccc(Cl)c1)=C2[N+](=O)[O-] (centres undefined)
inhibition (Acetylcholinesterase [1]): 20.6% | inhibition (Cholinesterase [2]): 18.8%

Source: ChEMBL document CHEMBL5357038, “Highly efficient, catalyst-free, one-pot sequential four-component synthesis of novel spiroindolinone-pyrazole scaffolds as anti-Alzheimer agents: in silico study and biological screening” (RSC Med Chem, 2024)
